Source: PubChem BioAssay
Rows were chosen to be rich in hits. Some 11% of all compounds tested hit in one or more screens of this group.
M1 antag = antagonists of rat M1 muscarinic receptor; P08482; CHO-M1 cells, Fluo-4 calcium, ACh EC80 antagonist mode; active compounds read low; B-score at 10 µM; hit rate 3.4% among 64,000;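 active means calcium fluorescence response, raw or row-and-column corrected B-score, differing from the plate sample mean either way at a set confidence level, mostly lower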
S1P1 ag pot = agonists and agonism potentiators of human S1P1 receptor; P21453; S1P1 CRE-bla cells, forskolin, beta-lactamase FRET, potentiator mode; S1P1 agonist co-added at EC20, 2 nM; 100% = saturating reference agonist, 0% = basal; activation, % at 9.5 µM; hit rate 0.57% among 56,000; AID 449;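 active means activation above a cutoff set at the mean activation of all tested compounds plus 3 SD, cut at about 54% in these data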;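 further: forskolin at 4 µM as EC80 and the EC20 agonist is SEW2871; 100% = SEW2871 at its EC100 plus forskolin at EC80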
M1 ag = M1 muscarinic receptor agonism. B-score at 10 µM. hit rate 3% among 64,000. CHO-M1 cells, Fluo-4 calcium fluorescence, agonist mode; active compounds read high. AID 626;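 active means fluorescence rise, raw or as B-score row- and column-corrected plate score, outside the 99.7% band of its plate's samples, either direction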
TNAP act DEA = human TNAP activation, intermediate phosphate acceptor; P05186; activation factor at 20 µM; purified TNAP, CDP-star luminescence, 100 mM DEA, 30 min; active compounds read high; scale: 0 levamisole-inhibited, 1 vehicle-only enzyme; AID 813; 64,000 tested, under 10 active;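 active means activation factor of at least 2 at 20 µM, relative to controls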
S1P3 agonist = agonists of human S1P3 receptor. hit rate 0.1% among 60,000. AID 373. activation, % at 4.5 µM. S1P3 NFAT-BLA reporter cells, agonism, FRET ratio; relative to 1 µM S1P, basal subtracted. Q99500;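 active means activation above the screen-wide mean plus 3 SD, cut at about 4.5% in these data, passing the limit was not always enough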
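Assay system: CHO cells stably expressing human S1P3, Gα16 and NFAT-β-lactamase reporter. Timing: overnight plating, 4 h compound 37 °C, 2 h substrate RT. Signal: β-lactamase FRET emission ratio 460/535 nm. Measure: percent activation versus median 1 µM S1P response, basal-subtracted, per plate. Repeats: primary screen single test, confirmation screen in triplicate.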
D1 mod = allosterically modulates the human D1 dopamine receptor; P21728; HEK293 D1, CRE-luciferase, dopamine EC30 potentiation; actives deviate in either direction; B-score at 10 µM; hit rate 5.9% among 58,000; AID 641;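 active means luminescence count or its row- and column-corrected plate score outside the 99.7% band of the plate's sample wells, on either side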
Target sequence (P21728 whole entry, looked up): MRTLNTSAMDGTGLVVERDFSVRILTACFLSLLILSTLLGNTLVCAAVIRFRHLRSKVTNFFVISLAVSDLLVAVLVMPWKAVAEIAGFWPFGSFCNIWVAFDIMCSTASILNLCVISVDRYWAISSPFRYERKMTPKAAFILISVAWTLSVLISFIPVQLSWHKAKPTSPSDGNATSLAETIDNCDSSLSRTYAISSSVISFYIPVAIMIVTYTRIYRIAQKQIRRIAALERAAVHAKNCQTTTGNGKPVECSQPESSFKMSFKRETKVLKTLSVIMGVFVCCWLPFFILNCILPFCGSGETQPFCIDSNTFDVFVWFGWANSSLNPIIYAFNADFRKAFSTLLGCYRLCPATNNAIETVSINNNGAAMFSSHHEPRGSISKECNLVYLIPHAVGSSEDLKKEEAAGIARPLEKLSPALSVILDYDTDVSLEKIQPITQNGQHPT
M1 antag conf = M1 muscarinic receptor (rat) antagonism, confirmed; shares compounds with M1 antag; CHO-M1 cells, Fluo-4 calcium, ACh EC80 antagonism; active compounds read low; calcium response (max-min fluorescence) at 10 µM; hit rate 43% among 1,700; AID 677;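 active means calcium response below the same-plate mean of wells given acetylcholine alone at its 80%-effect dose, minus 3 SD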;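 further: raw fluorescence intensity difference in arbitrary instrument units and not normalized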
mGluR4 antag = acts on human mGluR4 in M1 antagonist selectivity test | CHO-mGluR4 calcium flux, Fluo-4 fluorescence, glutamate EC80; active compounds read low | hit rate 0.9% among 1,700 | shares compounds with M1 antag | AID 678 | fluorescence response (max-min) at 10 µM;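 active means fluorescence response below the plate's average for near-maximal glutamate wells, less 3 SD of those wells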;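 further: raw unnormalized fluorescence span taken in the window right after glutamate addition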
* = called active by the depositor; . = no result shown.

SMILES | M1 antag | S1P1 ag pot | M1 ag | TNAP act DEA | S1P3 agonist | D1 mod | M1 antag conf | mGluR4 antag
O=C(c1cccs1)c1cn(CC(=O)N2CCc3ccccc3C2)c2ccccc12 | -7.23* | 7.2 | -0.562 | 0.8 | -1.2 | 0.322 | 699 | 175
Cc1cc(C)n(CC2CC(=O)N(c3ccc(Cl)c(Cl)c3)C2=O)n1 (stereo not given) | -2.59* | -12.5 | -0.497 | 0.8 | -1.0 | 0.505 | 717 | 222
O=C(CCN1CCC(c2ccccc2)C1)c1cccs1 (stereo not given) | -5.06* | 1.7 | 0.0101 | 0.9 | -1.1 | -4.73* | 514 | 191
O=C1CC(=O)N(Cc2cccs2)C(=O)N1 | 0.621 | -18.1 | -0.559 | 0.9 | 0.7 | -0.149 | . | .
Cn1c(C(=O)N2CCc3ccccc3C2)cc2c(=O)n3ccccc3nc21 | 0.459 | -75.8 | 2.14 | 1.1 | 0.5 | 2.93 | . | .
Cc1ccc(NC(=O)C2CCCN2S(=O)(=O)c2cccc3cccnc23)cc1F (stereo not given) | 0.963 | 17.3 | 0.181 | 0.8 | -0.3 | 0.189 | . | .
Cc1ccc(-c2nnc(SCC(=O)Nc3nc4c(s3)CCCC4)n2C)cc1 | -2.42* | 2.6 | 0.644 | 1 | -0.5 | . | 641 | 227
COc1cccc(C(=O)N(Cc2cc3cc(C)ccc3[nH]c2=O)CC2CCCO2)c1 (stereo not given) | . | -10.0 | . | 1 | -1.3 | 0.393 | . | .
COc1cc2[nH]c3c(=O)n(CCN(C(C)C)C(C)C)cnc3c2cc1OC | -4.61* | -17.9 | 0.72 | 0.9 | -1.5 | -1.33 | 542 | 171
Cc1cc(Cl)ccc1OCCCC(=O)NC1CCN(C)CC1 | -2.87* | 14.9 | -0.769 | 1 | -0.2 | -1.96 | 479* | 211
Cc1ccccc1N(CC(=O)NCC1CCCO1)C(=O)C1(C)CC(=O)N=C2C=CC=CN21 (stereo not given) | -0.0219 | -11.3 | 0.923 | 0.8 | -1.1 | -0.0477 | . | .
CCSc1ccccc1C(=O)N1CCN(c2ccccc2F)CC1 | -0.152 | -6.9 | -0.0863 | 1 | 0.2 | 0.693 | . | .
Clc1ccc(-c2nnc(-c3ccccc3)o2)c(Cl)c1 | 0.229 | -7.5 | -0.352 | 1 | -0.7 | -1.09 | . | .
CC1CCC(NC(=O)C2c3ccccc3C(=O)N2CCCN2CCOCC2)CC1 (stereo not given) | 0.0251 | 15.1 | -0.104 | 1 | 0.0 | -0.268 | . | .
O=C(CCCc1nc(-c2ccc(Cl)cc2)no1)Nc1cccnc1 | -2.69* | 0.3 | 1.39 | 0.9 | -0.6 | -1.34 | 528* | 214
Cc1ccc2[nH]c3c(c2c1)CN(C(=O)CN1CCSCC1)CC3 | -3.07* | -7.8 | 1.42 | 0.9 | -1.4 | -0.357 | 476 | 223
CN(C)c1ccc(NC(=O)CN2CCN(CC(=O)Nc3ccc(F)cc3)CC2)cc1 | -4.59* | -15.4 | -0.728 | 1 | 0.0 | 0.542 | 718 | 263
Cc1cccc(N2CCN(C(=O)Cn3nc(Cc4ccncc4)c4ccccc4c3=O)CC2)c1C | -0.541 | 4.5 | -0.264 | 0.8 | -1.2 | 2.85 | . | .
CCOCCCN(C(=O)c1ccco1)C(C(=O)NC1CCCC1)c1cccc(OC)c1OC (stereo not given) | 1.39 | -1.1 | -0.0128 | 1 | 0.1 | -0.342 | . | .
OC1(c2cn(Cc3ccccc3)nn2)CCCCC1 | 0.0911 | -16.9 | 0.695 | 0.9 | -1.3 | . | . | .
CCN1CCCC1CNC(=O)c1cc2c(-c3cccc(OC)c3)nn(C)c2s1 (stereo not given) | -2.84* | -3.3 | 0.3 | 0.9 | -1.0 | -2.26 | 570 | 257
C=CCN(C1CCCCC1)S(=O)(=O)c1ccc2c(c1)oc(=O)n2C | -4.87* | -7.3 | 0.828 | 0.9 | 0.3 | 0.746 | 567 | 289
CCN1CCN(Cc2c(OC)ccc3ccccc23)CC1 | -3.01* | . | 0.584 | 0.9 | -0.5 | -3.59* | 539 | 247
c1ccc2[nH]c(SCCN3CCOCC3)nc2c1 | 0.167 | -17.5 | -0.15 | 0.9 | -1.9 | . | . | .
CC(=O)N1CCC2(CC1)C(C#N)=C(N)Oc1n[nH]c(CSc3ccc(C)cc3)c12 | -2.38* | -0.5 | -0.424 | 0.9 | -0.3 | -0.134 | 676 | 127*
SMILES | M1 antag | S1P1 ag pot | M1 ag | TNAP act DEA | S1P3 agonist | D1 mod | M1 antag conf | mGluR4 antag
CN(C)CCNc1c2c(c(C#N)c3nc4ccccc4n13)CCCC2 | -4.71* | -9.9 | 0.201 | 1.1 | 0.8 | 0.539 | 377* | 245
CCOc1cc(C)nc(N2CCN(C3CCCCC3)CC2)n1 | -3.29* | -11.6 | 0.18 | 0.9 | 0.2 | -0.257 | 444* | 253
Clc1ccc(-c2nnc3sc(-c4ccc(Br)o4)nn23)c(Cl)c1 | -0.498 | -16.5 | -0.378 | 0.9 | 0.2 | -0.42 | . | .
O=C(CSc1nnc(CNC(=O)c2ccccc2F)o1)c1ccccc1 | -3.24* | . | -1.96 | 0.9 | . | -0.781 | 611 | 245
CCCN1CCN(c2ncnc3c2nnn3Cc2ccccc2)CC1 | -0.841 | 1.5 | -1.99e-05 | 0.9 | -0.6 | 0.21 | . | .
CCCCN(CCCC)CCn1cnc2c([nH]c3ccc(OC)cc32)c1=O | 0.125 | -11.3 | 0.51 | 0.9 | -1.2 | -0.155 | . | .
COc1ccc(OC)c(N(CC(=O)Nc2ccc3c(c2)OCCO3)S(C)(=O)=O)c1 | -0.284 | . | -1.73 | 0.9 | -0.4 | 0.62 | . | .
Fc1ccc(NCc2cccnc2)cc1 | 0.17 | . | 1.18 | 1 | . | 0.555 | . | .
Cc1ccc(N(C)C(=O)N2CCN(c3ccccn3)CC2)cc1 | 0.617 | -8.9 | -0.593 | 0.9 | -1.3 | -0.0111 | . | .
CCOc1ccc(OCC)c(NC(=O)CN2CCC(NC(=O)c3cccc(F)c3)CC2)c1 | -0.104 | . | 2.76 | 0.9 | . | -1.21 | . | .
Cc1onc(-c2ccccc2)c1C(=O)N1CCN(C/C=C/c2ccccc2)CC1 | 0.099 | 25.7 | -1.59 | 0.8 | -0.6 | -0.0279 | . | .
O=C1CN(C(=O)CN2CCCC2)C(c2ccccc2)c2cc(Br)ccc2N1 (stereo not given) | -2.8* | 1.8 | -0.252 | 0.9 | -0.2 | -0.683 | 473 | 305
CCCCC(CCC(=O)Nc1ccccc1C(=O)OCC)C(=O)O (stereo not given) | -4.29* | -8.8 | 1.46 | 1 | 0.2 | -0.0358 | 685 | 251
N#Cc1nc(-c2ccco2)oc1NCc1cccnc1 | 0.302 | -41.1 | -0.357 | 0.9 | 0.2 | 2.31 | . | .
CCOc1ccccc1C1NC(=O)NC(C)=C1C(=O)OC1CCCC1C (stereo not given) | -0.555 | -21.5 | -0.0627 | 0.9 | 0.3 | -0.659 | . | .
